In brackets after ≈: the same amount, converted by molar mass. Activity calls are given as the source filed them. The calls are words filed in the database; no cut-off is given here.
Tests used:
[1] = Inhibition of bacterial VIM-1 (unknown origin) expressed in Escherichia coli EXPRESS BL21(DE3) assessed as inhibition constant by measuring rate of substrate hydrolysis by UV-visible spectrophotometry; set-up: species or system Bacteria
Method in brief: (§1)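 Reporter-substrate assay with purified MBL (1–70 nM final) in 50 mM HEPES pH 7.5 at 30 °C. […] Inhibitor 0.5–1000 μM final. Ki derived from the v0/vi vs [I] slope assuming competitive inhibition, or from a Dixon plot. Ki given when inhibition >70%, otherwise % inhibition at 100 μM. Triplicate.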

[2] = Inhibition of bacterial VIM-2 (unknown origin) expressed in Escherichia coli EXPRESS BL21(DE3) assessed as inhibition constant by measuring rate of substrate hydrolysis by UV-visible spectrophotometry; set-up: species or system Bacteria; method in brief: as §1
[3] = Inhibition of bacterial VIM-4 (unknown origin) expressed in Escherichia coli EXPRESS BL21(DE3) assessed as inhibition constant by measuring rate of substrate hydrolysis by UV-visible spectrophotometry; set-up: species or system Bacteria; method in brief: as §1
[4] = Inhibition of bacterial NDM-1 (unknown origin) expressed in Escherichia coli EXPRESS BL21(DE3) assessed as inhibition constant by measuring rate of substrate hydrolysis by UV-visible spectrophotometry; set-up: species or system Bacteria; method in brief: as §1
Bacteria [5] = test: Inhibition of bacterial IMP-1 (unknown origin) expressed in Escherichia coli EXPRESS BL21(DE3) assessed as inhibition constant by measuring rate of substrate hydrolysis at 100 uM by UV-visible spectrophotometry relative to control; method in brief: as §1
Bacteria [6] = test: Competitive inhibition of bacterial VIM-2 (unknown origin) assessed as Zn(II) content by at 48 uM by overnight equilibrium dialysis
Method in brief: (§2)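 VIM-2 or NDM-1 (3 μM final) in 50 mM HEPES pH 7.5 mixed with compound at 0–48 μM. Incubated 1 h on ice, then dialysed overnight at 4 °C against 50 mM HEPES pH 7.5. Zn(II) content measured by atomic absorption at 213.86 nm against a zinc standard curve. Each point averages three samples.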

Bacteria [7] = test: Competitive inhibition of bacterial NDM-1 (unknown origin) assessed as Zn(II) content at 48 uM by overnight equilibrium dialysis; method in brief: as §2
Bacteria [8] = test: Inhibition of bacterial VIM-2 (unknown origin) assessed as ternary complex formation using 10 uM enzyme concentration at 50 uM by native MS analysis
Method in brief: (§3)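 Purified VIM-2 or NDM-1 was given 2 mM TCEP and 2 equiv ZnCl2, incubated 1 h, and dialysed overnight into 100 mM ammonium acetate pH 7.5. Enzyme at 10 μM was then incubated 5 min with 50 μM compound. Positive-mode nanoESI on an Orbitrap, scanning m/z 1000–4000. Species assigned from deconvoluted masses.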

Bacteria [9] = test: Inhibition of bacterial NDM-1 (unknown origin) assessed as ternary complex formation using 10 uM enzyme concentration at 50 uM by native MS analysis; method in brief: as §3
Klebsiella pneumoniae [10] = test: Antimicrobial activity against blaVIM-1-producing multidrug-resistant Klebsiella pneumoniae K47-25 clinical isolate assessed as meropenem MIC at 32 ug/ml by broth microdilution method (reference value: […] ug/ml); assay type: functional; details: dose 32 µg/ml
Method in brief: (§4)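 Inoculum was 5×10^4 CFU/well. Each inhibitor was present at a fixed 32 μg/mL, and MICs were also taken without inhibitor.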

Klebsiella pneumoniae [11] = test: Antimicrobial activity against blaVIM-4-producing multidrug-resistant Klebsiella pneumoniae VA-416/02 clinical isolate assessed as meropenem MIC at 32 ug/ml by broth microdilution method (reference value: […] ug/ml); assay type: functional; details: dose 32 µg/ml; method in brief: as §4
Pseudomonas aeruginosa [12] = test: Antimicrobial activity against blaVIM-2-producing multidrug-resistant Pseudomonas aeruginosa VA-182/00 clinical isolate assessed as meropenem MIC at 32 ug/ml by broth microdilution method (reference value: 128 ug/ml); assay type: functional; details: dose 32 µg/ml; method in brief: as §4
Escherichia coli [13] = test: Antimicrobial activity against blaNDM-1-producing multidrug-resistant Escherichia coli SI-004 clinical isolate assessed as meropenem MIC at 32 ug/ml by broth microdilution method (reference value: 64 ug/ml)
[14] = Metabolic stability in CD-1 mouse microsomes assessed as half life at 37 degC by LC-MS/MS analysis; assay type: ADME, Microsome
Method in brief: (§5)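 Mouse liver microsomes, mixed gender, at 37 °C for 40 min; propranolol control. Reports t1/2, intrinsic clearance and % intact compound remaining at 40 min.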

[15] = Inhibition of bacterial Metallo-beta-lactamase VIM-1 (unknown origin); set-up: species or system Bacteria; method in brief: as §1
[16] = Inhibition of bacterial Metallo-beta-lactamase VIM-2 (unknown origin); set-up: species or system Bacteria; method in brief: as §1
[17] = Inhibition of bacterial Metallo-beta-lactamase VIM-4 (unknown origin); set-up: species or system Bacteria; method in brief: as §1
[18] = Inhibition of bacterial Metallo-beta-lactamase NDM-1 (unknown origin); set-up: species or system Bacteria; method in brief: as §1
[19] = Inhibition of bacterial Metallo-beta-lactamase IMP-1 (unknown origin); set-up: species or system Bacteria; method in brief: as §1
Bacteria [20] = test: Inhibition of bacterial Metallo-beta-lactamase VIM-1 (unknown origin) at 100 uM relative to control; method in brief: as §1
[21] = Inhibition of bacterial IMP-1 (unknown origin) expressed in Escherichia coli EXPRESS BL21(DE3) assessed as inhibition constant by measuring rate of substrate hydrolysis by UV-visible spectrophotometry; set-up: species or system Bacteria; method in brief: as §1
[22] = biological target: Insulin-degrading enzyme (Homo sapiens) (UniProt P14735); test: Inhibition of recombinant human IDE using ATTO 655-Cys-Lys-Leu-Val-Phe-Phe-Ala-Glu-Asp-Trp as substrate at 0.4 uM measured after 45 mins by fluorescence assay relative to control
[23] = Cytotoxicity against human HeLa cells assessed as LDH release incubated for 24 hrs by membrane integrity assay; assay type: toxicity, cell-based
Method in brief: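 HeLa cells (20,000/well) exposed to compound up to 250 μM for 24 h at 37 °C, 5% CO2 in DMEM with 10% FBS, 4.5 mg/mL glucose and 2 mM L-glutamine. LDH release expressed as % of Triton X-100 maximum lysis; IC50 is the concentration giving 50% cytotoxicity.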

Pseudomonas aeruginosa [24] = test: Antimicrobial activity against blaVIM-2-producing multidrug-resistant Pseudomonas aeruginosa VA-182/00 clinical isolate; assay type: functional
Escherichia coli [25] = test: Antimicrobial activity against blaNDM-1-producing multidrug-resistant Escherichia coli SI-004 clinical isolate; assay type: functional
Method in brief: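 Broth microdilution per CLSI in cation-supplemented Mueller–Hinton broth with an inoculum of 5×10^4 CFU/well.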

Bacteria [26] = test: Inhibition of bacterial NDM-1 (unknown origin) expressed in Escherichia coli EXPRESS BL21(DE3) assessed as inhibition constant by measuring rate of substrate hydrolysis at 100 uM by UV-visible spectrophotometry relative to control; method in brief: as §1
Bacteria [27] = test: Inhibition of bacterial Metallo-beta-lactamase NDM-1 (unknown origin) at 100 uM relative to control; method in brief: as §1
Bacteria [28] = test: Inhibition of bacterial VIM-2 (unknown origin) assessed as Zn(II) content in protein at >5 uM by overnight equilibrium dialysis; method in brief: as §2
Bacteria [29] = test: Inhibition of bacterial VIM-1 (unknown origin) expressed in Escherichia coli EXPRESS BL21(DE3) assessed as inhibition constant by measuring rate of substrate hydrolysis at 100 uM by UV-visible spectrophotometry relative to control; method in brief: as §1
Bacteria [30] = test: Inhibition of bacterial VIM-2 (unknown origin) expressed in Escherichia coli EXPRESS BL21(DE3) assessed as inhibition constant by measuring rate of substrate hydrolysis at 100 uM by UV-visible spectrophotometry relative to control; method in brief: as §1
Bacteria [31] = test: Inhibition of bacterial VIM-4 (unknown origin) expressed in Escherichia coli EXPRESS BL21(DE3) assessed as inhibition constant by measuring rate of substrate hydrolysis at 100 uM by UV-visible spectrophotometry relative to control; method in brief: as §1
[32] = Metabolic stability in CD-1 mouse microsomes assessed as compound remaining after 40 mins LC-MS/MS analysis; assay type: ADME, Microsome; details: read-out: Activity; method in brief: as §5

Insulin-degrading enzyme (Homo sapiens), sequence (P14735 whole entry): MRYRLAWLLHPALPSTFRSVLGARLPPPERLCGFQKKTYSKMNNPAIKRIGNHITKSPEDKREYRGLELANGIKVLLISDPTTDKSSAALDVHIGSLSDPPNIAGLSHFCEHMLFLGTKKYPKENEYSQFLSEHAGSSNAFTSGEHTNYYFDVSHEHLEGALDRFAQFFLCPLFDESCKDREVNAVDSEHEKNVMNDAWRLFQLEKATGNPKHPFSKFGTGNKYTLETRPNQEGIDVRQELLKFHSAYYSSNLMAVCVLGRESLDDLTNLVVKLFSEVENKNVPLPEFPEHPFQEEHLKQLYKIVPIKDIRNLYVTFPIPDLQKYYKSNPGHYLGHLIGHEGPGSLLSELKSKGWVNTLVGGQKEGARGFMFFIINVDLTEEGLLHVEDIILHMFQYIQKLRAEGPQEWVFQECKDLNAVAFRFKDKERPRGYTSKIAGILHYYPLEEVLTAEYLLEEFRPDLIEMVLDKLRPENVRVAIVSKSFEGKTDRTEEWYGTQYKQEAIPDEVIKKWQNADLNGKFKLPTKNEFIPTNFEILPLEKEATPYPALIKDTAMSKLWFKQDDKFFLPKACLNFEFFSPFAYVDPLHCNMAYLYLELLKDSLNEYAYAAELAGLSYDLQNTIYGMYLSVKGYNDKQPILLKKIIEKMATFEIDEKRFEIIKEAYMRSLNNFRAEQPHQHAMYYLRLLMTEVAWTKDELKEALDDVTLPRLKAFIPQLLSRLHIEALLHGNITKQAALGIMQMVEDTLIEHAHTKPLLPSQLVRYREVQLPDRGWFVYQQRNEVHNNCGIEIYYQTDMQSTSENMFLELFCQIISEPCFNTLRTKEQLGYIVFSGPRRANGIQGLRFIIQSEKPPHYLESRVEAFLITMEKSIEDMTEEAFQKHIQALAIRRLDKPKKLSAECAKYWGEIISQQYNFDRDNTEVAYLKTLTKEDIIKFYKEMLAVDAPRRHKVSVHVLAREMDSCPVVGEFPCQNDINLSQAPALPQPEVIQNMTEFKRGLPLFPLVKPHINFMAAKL

Compound | Ki [1] [µM] | Ki [2] [µM] | Ki [3] [µM] | Ki [4] [µM] | inhibition (Bacteria [5]) [%] | MIC (Klebsiella pneumoniae [10]) [µg/mL] | MIC (Klebsiella pneumoniae [11]) [µg/mL] | MIC (Pseudomonas aeruginosa [12]) [µg/mL] | MIC (Escherichia coli [13]) [µg/mL] | further results
O=C(O)[C@H](CCCn1c(-c2ccccc2)n[nH]c1=S)N(Cc1cncs1)Cc1cncs1 | 0.3 | 0.1 | 0.14 | 28 | < 30 | 1 | 1 | 128 | 32 | inhibition (Bacteria [6]): Active; inhibition (Bacteria [7]): Active; inhibition (Bacteria [8]): Active; inhibition (Bacteria [9]): Active
CCOC(=O)[C@H](CCc1ccccc1)N[C@@H](C)C(=O)N1CCC[C@H]1C(=O)O |  |  |  |  |  |  |  |  |  | half-life [14]: 1.05 h
O=C(O)CCCCn1c(-c2ccccc2)n[nH]c1=S |  |  |  |  |  |  |  |  |  | Ki [15]: 13.9 µM; Ki [16]: 2.81 µM; Ki [17]: 1.13 µM; Ki [18]: Not Active; Ki [19]: Not Active; inhibition (Bacteria [20]): 57%
O=C(O)[C@H](CCCCn1c(-c2ccccc2)n[nH]c1=S)N(Cc1c[nH]cn1)Cc1c[nH]cn1 | 0.04 | 0.97 | 0.47 | 0.36 |  | 0.03 | 0.03 | 16 | 0.06 | Ki [21]: 5 µM
O=C(O)[C@H](CCCn1c(Cc2ccc3ccccc3c2)n[nH]c1=S)N(Cc1c[nH]cn1)Cc1c[nH]cn1 | 0.08 | 0.27 | 0.19 | 0.03 |  | 0.03 | 0.06 | 8 | 0.06 | Ki [21]: 11.2 µM
O=C(C[C@H](Cc1ccc2ccccc2c1)n1cc(CNC(=O)c2ccc(F)cc2)nn1)NO |  |  |  |  |  |  |  |  |  | inhibition [22]: 65%
Cc1[nH]cnc1CN(Cc1nc[nH]c1C)[C@@H](CCCn1c(-c2ccccc2)n[nH]c1=S)C(=O)O | 0.31 | 0.22 | 0.35 | 0.023 | 57 | 0.03 | 0.03 | 16 | 2 | CC50 at 24 h [23]: 141 µM
O=C(O)[C@H](CCCn1c(-c2ccccc2)n[nH]c1=S)N(Cc1ccccn1)Cc1c[nH]cn1 | 0.95 | 0.64 | 0.56 | 0.38 | < 30 | 0.06 | 0.03 | 8 | 0.06 | CC50 at 24 h [23]: 175 µM
C[C@@H](O)[C@H]1C(=O)N2C(C(=O)O)=C(S[C@@H]3CN[C@H](C(=O)N(C)C)C3)[C@H](C)[C@H]12 [MEROPENEM] |  |  |  |  |  |  |  |  |  | MIC (Pseudomonas aeruginosa [24]): 128 µg/mL (≈ 334 µM); MIC (Escherichia coli [25]): 64 µg/mL (≈ 167 µM)
O=C(O)[C@H](CCCn1c(-c2ccccc2)n[nH]c1=S)N(Cc1cccnc1)Cc1cccnc1 | 2.6 | 0.42 | 0.52 |  | < 30 | 4 | 1 | 128 | 64 | inhibition (Bacteria [26]): 67%; inhibition (Bacteria [6]): Active; inhibition (Bacteria [7]): Active; inhibition (Bacteria [8]): Active; inhibition (Bacteria [9]): Active
CC(C)(C)OC(=O)N[C@@H](CCCn1c(-c2ccccc2)n[nH]c1=S)C(=O)O |  |  |  |  |  |  |  |  |  | Ki [15]: 30.8 µM; Ki [16]: 1.95 µM; Ki [17]: 1.51 µM; Ki [19]: Not Active; inhibition (Bacteria [27]): 35%
O=C(Nc1ccccc1)NC(CCCn1c(-c2ccccc2)n[nH]c1=S)C(=O)O (configuration not stated) |  |  |  |  |  |  |  |  |  | Ki [16]: 6.93 µM; Ki [17]: 4.14 µM; Ki [18]: Not Active; Ki [19]: Not Active
O=C(O)[C@H](Cn1c(-c2ccccc2)n[nH]c1=S)N(Cc1c[nH]cn1)Cc1c[nH]cn1 | 0.88 | 1.5 | 0.56 | 0.04 |  | 0.03 | 0.03 | 16 | 0.06 | Ki [21]: 4.2 µM
O=C(O)[C@@H](CCCn1c(-c2ccccc2)n[nH]c1=S)N(Cc1c[nH]cn1)Cc1c[nH]cn1 | 0.17 | 0.19 | 0.11 | 0.014 |  | 0.03 | 0.03 | 8 | 0.06 | Ki [21]: 7.4 µM; inhibition (Bacteria [28]): Active
O=C(O)[C@H](CCCn1c(-c2ccccc2)n[nH]c1=S)NCc1c[nH]cn1 |  |  |  |  | < 30 | 2 | 4 | 128 | 64 | inhibition (Bacteria [29]): 53%; inhibition (Bacteria [30]): < 30%; inhibition (Bacteria [31]): < 30%; inhibition (Bacteria [26]): 35%
CC(C)NCC(O)COc1cccc2ccccc12 (configuration not stated) [PROPRANOLOL] |  |  |  |  |  |  |  |  |  | remaining at 40 min [32]: 31%

Reference: ChEMBL document CHEMBL5236609, “Optimization of 1,2,4-Triazole-3-thiones toward Broad-Spectrum Metallo-β-lactamase Inhibitors Showing Potent Synergistic Activity on VIM- and NDM-1-Producing Clinical Isolates” (J Med Chem, 2022)
